Measurements from paper PMC5891368 (European journal of medicinal chemistry, 2018).
“Also recorded” adds a separate entry of the source.

What was measured:
[1] = test system: MDA-MB-231 cells; experiment: Matrigel invasion assay induced by CXCR4/CXCL12; type: cell-based; settings: Homo sapiens, MDA-MB-231, 22 h, read-out: inhibition of Matrigel invasion
In short: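 MDA-MB-231 cells were pre-treated with test compound at 100 nM and then seeded in the top chamber of a Matrigel invasion chamber in serum-free medium. CXCL12α at 200 ng/mL in the bottom chamber served as chemoattractant. After 22 h in a humidified incubator, non-invading cells were swabbed off. Invading cells were methanol-fixed, stained with H&E and counted to give percent invasion.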

[2] = test system: xylene-induced ear edema; settings: mouse, in vivo; cited from earlier work
[3] = test system: MCF-7 cells; experiment: cytotoxicity, cell viability; type: cell-based; settings: MCF-7 (CXCR4-positive); MTT; 72 h
In short: (§1)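 Cells were seeded at 3000 per well in 96-well plates and grown 24 h at 37 °C in a CO2 incubator. They were then exposed at 37 °C to test compound or vehicle control. CellTiter 96AQ (MTT-type) reagent was added for a further 2 h, and absorbance was read at 490 nm.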

[4] = test system: phosphorylation of Akt; experiment: Western blot, CXCL12 induced phosphorylation of Akt; type: cell-based; settings: dose-dependent
In short: (§2)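 Rabbit monoclonal primaries (1:500, overnight, 4 °C) were phospho-Akt Ser473 with pan-Akt for Akt, and phospho-p44/42 MAPK Thr202/Tyr204 with total p44/42 for p44/42. Detection used HRP goat anti-rabbit (1:10000, 1 h) and enhanced chemiluminescence.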

[5] = test system: MCF-10A cells; experiment: cytotoxicity, cell viability; type: cell-based; settings: up to 10 μM, MTT
[6] = test system: 184A1N4 cells; experiment: cytotoxicity, cell viability; type: cell-based; settings: 184A1N4 (CXCR4-negative); MTT; 72 h
In short: as §1

[7] = test system: xylene-induced ear edema; experiment: xylene-induced ear edema model; type: in vivo, mouse; settings: after treatment with compound
[8] = test system: MDA-MB-231 cells; experiment: cytotoxicity, cell viability; type: cell-based, human; settings: MDA-MB-231 (CXCR4-positive); up to 10 μM; MTT
In short: as §1

[9] = test system: phosphorylation of p44/42; experiment: Western blot, CXCL12 induced phosphorylation of p44/42; type: cell-based
In short: as §2

[10] = test system: SKBR3 cells; experiment: cytotoxicity, cell viability; type: cell-based; settings: SKBR3 (CXCR4-positive); MTT; 72 h
In short: as §1

[11] = test system: AC1-ExR cells; experiment: cytotoxicity, cell viability; type: cell-based; settings: AC1-ExR (CXCR4-positive); MTT; 72 h
In short: as §1

Structure (SMILES) | inhibition at 0.1 µM [1] [%] | toxicity in this animal model [2] | antiproliferative activity / cytotoxicity [3] | active concentration for inhibition of Akt phosphorylation [4] [nM] | antiproliferative activity / cytotoxicity [5] | antiproliferative activity / cytotoxicity [6] | number of inflammatory cells in inflammatory tissues (histological analysis) [7] | swollen volume and thickness of the mouse ear (histological analysis) [7] | antiproliferative activity / cytotoxicity [8] | concentration suppressing phosphorylation of p44 [9] [nM] | antiproliferative activity / cytotoxicity [10] | antiproliferative activity / cytotoxicity [11]
c1cc(CN2CCCNCCNCCCNCC2)ccc1CN1CCCNCCNCCCNCC1 [AMD3100] | 55 | serious toxicity |  |  |  |  |  |  |  |  |  | 
O=C(NCc1ccc(CNS(=O)(=O)c2ccccc2)cc1)c1ccc(CNc2ncccn2)cc1 [Compound 7a, N-(4-(phenylsulfonamidomethyl)benzyl)-4-((pyrimidin-2-ylamino)methyl)benzamide] |  |  | no statistically significant differences | 1 | did not inhibit the proliferation | no statistically significant differences | significantly decreased | significantly reduced | did not inhibit the proliferation; also recorded: no statistically significant differences | 0.1 | no statistically significant differences | no statistically significant differences
